Reference: ChEMBL document CHEMBL4251575, “Design, synthesis, and biological evaluation of 1,3-diarylisoquinolines as novel topoisomerase I catalytic inhibitors” (Eur J Med Chem, 2018)
Where a name gives a salt, the structure may show the parent alone. Active and inactive are the calls of the source. The calls are words filed in the database; no cut-off is given here.

Legend:
MCF-10A = assay: Cytotoxicity against human MCF10A cells after 72 hrs by cell counting kit-8 analysis; type: cell-based
Outline: (§1)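 Cells seeded at 2×10^5 or 1×10^5 per well, grown overnight in medium with 10% FBS at 37 °C, 5% CO₂, then FBS-starved 4 h. Graded compound concentrations given for 72 h. CCK-8 then added for 4 h and absorbance read at 450 nm. IC50 from a four-parameter logistic fit; mean ± S.D. of three experiments, each in triplicate.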

T47D = assay: Cytotoxicity against human T47D cells after 72 hrs by cell counting kit-8 analysis; type: functional, cell-based; outline: as §1
HCT-15 = assay: Cytotoxicity against human HCT15 cells after 72 hrs by cell counting kit-8 analysis; type: functional, cell-based; conditions: HCT-15, 72 h; outline: as §1
[1] = target: T1, DNA topoisomerase 1 (Homo sapiens) (UniProt P11387); assay: Inhibition of human recombinant DNA topoisomerase 1-mediated DNA relaxation at 100 uM incubated for 30 mins using pBR322 DNA substrate by ethidium bromide dye-based agarose gel electrophoresis relative to control camptothecin
T1 sequence (whole entry): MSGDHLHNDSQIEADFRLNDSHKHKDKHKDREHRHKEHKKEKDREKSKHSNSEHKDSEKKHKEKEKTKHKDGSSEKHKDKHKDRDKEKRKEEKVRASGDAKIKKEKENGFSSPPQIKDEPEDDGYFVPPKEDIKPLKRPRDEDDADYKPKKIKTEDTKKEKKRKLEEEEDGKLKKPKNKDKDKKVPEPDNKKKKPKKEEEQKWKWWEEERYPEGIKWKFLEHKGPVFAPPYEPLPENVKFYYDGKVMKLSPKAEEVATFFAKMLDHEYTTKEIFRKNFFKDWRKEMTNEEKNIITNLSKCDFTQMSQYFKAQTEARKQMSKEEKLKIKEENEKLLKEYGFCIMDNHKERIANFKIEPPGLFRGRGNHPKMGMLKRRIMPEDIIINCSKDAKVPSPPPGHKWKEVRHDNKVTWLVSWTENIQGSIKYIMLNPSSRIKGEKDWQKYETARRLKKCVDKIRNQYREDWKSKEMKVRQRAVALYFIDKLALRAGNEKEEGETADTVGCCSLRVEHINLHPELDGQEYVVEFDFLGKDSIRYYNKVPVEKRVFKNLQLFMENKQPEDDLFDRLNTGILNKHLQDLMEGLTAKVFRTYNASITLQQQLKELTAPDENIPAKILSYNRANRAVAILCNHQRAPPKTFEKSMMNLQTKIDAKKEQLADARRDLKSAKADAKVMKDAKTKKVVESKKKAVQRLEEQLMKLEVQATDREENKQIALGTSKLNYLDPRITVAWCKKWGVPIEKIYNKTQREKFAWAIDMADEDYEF
Outline: (§2)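 pBR322 (100 ng) with recombinant human topo I (0.4 units) in 10 mM Tris-HCl pH 7.9, 150 mM NaCl, 0.1% BSA, 1 mM spermidine, 5% glycerol, 30 min at 37 °C. Stopped with sarcosyl/glycerol/dye and run on 1% agarose/TAE at 15 V for 7 h. EtBr-stained; supercoiled DNA quantified as % inhibition. Relative values are the ratio to the camptothecin control.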

[2] = target: T1, DNA topoisomerase 1 (Homo sapiens); assay: Inhibition of human recombinant DNA topoisomerase 1-mediated DNA relaxation at 20 uM incubated for 30 mins using pBR322 DNA substrate by ethidium bromide dye-based agarose gel electrophoresis relative to control camptothecin; outline: as §2
[3] = target: DNA topoisomerase 2-alpha (Homo sapiens) (UniProt P11388); assay: Inhibition of human DNA topoisomerase 2 alpha-mediated DNA relaxation at 100 uM incubated for 30 mins using pBR322 DNA substrate by ethidium bromide dye-based agarose gel electrophoresis relative to control etoposide
Sequence of DNA topoisomerase 2-alpha (Homo sapiens) (P11388 whole entry): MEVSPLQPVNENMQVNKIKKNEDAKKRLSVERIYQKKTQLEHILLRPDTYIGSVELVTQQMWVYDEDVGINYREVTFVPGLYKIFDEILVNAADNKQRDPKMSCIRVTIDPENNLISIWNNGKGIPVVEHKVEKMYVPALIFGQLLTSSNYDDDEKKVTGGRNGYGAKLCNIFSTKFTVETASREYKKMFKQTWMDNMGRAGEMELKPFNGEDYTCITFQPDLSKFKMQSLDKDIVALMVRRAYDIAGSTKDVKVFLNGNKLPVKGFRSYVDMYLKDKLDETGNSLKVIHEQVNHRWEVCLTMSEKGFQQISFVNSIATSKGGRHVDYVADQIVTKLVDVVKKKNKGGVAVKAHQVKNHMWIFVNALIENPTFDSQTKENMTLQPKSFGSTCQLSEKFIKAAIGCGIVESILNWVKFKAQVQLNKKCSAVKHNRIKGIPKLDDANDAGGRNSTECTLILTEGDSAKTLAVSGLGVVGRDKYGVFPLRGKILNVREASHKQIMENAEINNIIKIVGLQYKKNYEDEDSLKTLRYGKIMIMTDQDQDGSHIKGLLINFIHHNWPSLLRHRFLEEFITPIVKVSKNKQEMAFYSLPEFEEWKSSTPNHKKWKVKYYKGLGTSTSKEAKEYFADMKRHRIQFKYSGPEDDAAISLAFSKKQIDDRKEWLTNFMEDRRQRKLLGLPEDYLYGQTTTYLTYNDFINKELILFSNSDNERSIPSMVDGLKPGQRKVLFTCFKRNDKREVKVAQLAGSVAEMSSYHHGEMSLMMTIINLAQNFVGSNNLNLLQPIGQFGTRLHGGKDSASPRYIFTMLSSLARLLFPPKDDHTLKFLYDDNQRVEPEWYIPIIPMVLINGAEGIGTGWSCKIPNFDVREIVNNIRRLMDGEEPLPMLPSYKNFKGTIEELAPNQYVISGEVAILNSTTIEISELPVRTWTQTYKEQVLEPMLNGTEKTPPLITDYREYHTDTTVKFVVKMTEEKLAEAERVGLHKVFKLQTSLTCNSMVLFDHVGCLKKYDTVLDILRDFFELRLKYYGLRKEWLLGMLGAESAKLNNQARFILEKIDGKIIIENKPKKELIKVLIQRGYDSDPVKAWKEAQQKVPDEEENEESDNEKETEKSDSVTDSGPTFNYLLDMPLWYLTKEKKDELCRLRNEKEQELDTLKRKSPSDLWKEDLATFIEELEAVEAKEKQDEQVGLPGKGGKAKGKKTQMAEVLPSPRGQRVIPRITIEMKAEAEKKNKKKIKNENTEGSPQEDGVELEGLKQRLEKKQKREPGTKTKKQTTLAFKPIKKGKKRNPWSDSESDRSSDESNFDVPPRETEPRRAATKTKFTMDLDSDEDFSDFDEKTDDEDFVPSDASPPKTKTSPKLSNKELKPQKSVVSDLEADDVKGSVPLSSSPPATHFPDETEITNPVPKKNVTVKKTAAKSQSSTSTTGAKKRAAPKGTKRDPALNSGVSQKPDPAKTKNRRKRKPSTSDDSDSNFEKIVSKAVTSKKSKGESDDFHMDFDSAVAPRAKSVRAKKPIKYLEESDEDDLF
Outline: (§3)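 Stopped with EDTA and run on 1% agarose/TAE at 25 V for 4 h. EtBr-stained; supercoiled DNA quantified as % inhibition. Relative values are the ratio to the etoposide control.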

[4] = target: T1, DNA topoisomerase 1 (Homo sapiens); assay: Inhibition of human recombinant DNA topoisomerase 1-mediated DNA relaxation at 100 uM incubated for 30 mins using pBR322 DNA substrate by ethidium bromide dye-based agarose gel electrophoresis; outline: as §2
[5] = target: T1, DNA topoisomerase 1 (Homo sapiens); assay: Inhibition of human recombinant DNA topoisomerase 1-mediated DNA relaxation at 20 uM incubated for 30 mins using pBR322 DNA substrate by ethidium bromide dye-based agarose gel electrophoresis; outline: as §2
[6] = target: DNA topoisomerase 2-alpha (Homo sapiens) (UniProt P11388); assay: Inhibition of human DNA topoisomerase 2 alpha-mediated DNA relaxation at 100 uM incubated for 30 mins using pBR322 DNA substrate by ethidium bromide dye-based agarose gel electrophoresis; outline: as §3
DU-145 = assay: Cytotoxicity against human DU145 cells after 72 hrs by cell counting kit-8 analysis; type: functional, cell-based; conditions: DU-145, 72 h; outline: as §1
[7] = target: DNA topoisomerase 2-alpha (Homo sapiens) (UniProt P11388); assay: Inhibition of human DNA topoisomerase 2 alpha-mediated DNA relaxation at 20 uM incubated for 30 mins using pBR322 DNA substrate by ethidium bromide dye-based agarose gel electrophoresis relative to control etoposide; outline: as §3
Sus scrofa [8] = organism: Sus scrofa; assay: Inhibition of porcine brain tubulin polymerization at 10 uM after 61 mins by spectroscopic analysis
Outline: (§4)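 Porcine brain tubulin at 1.5 mg/mL final in cold PEM buffer (80 mM Na-PIPES pH 6.9, 1 mM MgCl₂, 30% glycerol, 1 mM EGTA) with 1 mM GTP. Compounds were dissolved in DMSO and diluted in PEM. They were pre-warmed 2 min at 37 °C before tubulin was added. DMSO vehicle and paclitaxel controls. A340 was read each minute for 61 min at 37 °C.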

[9] = target: DNA topoisomerase 2-alpha (Homo sapiens) (UniProt P11388); assay: Inhibition of human DNA topoisomerase 2 alpha-mediated DNA relaxation at 20 uM incubated for 30 mins using pBR322 DNA substrate by ethidium bromide dye-based agarose gel electrophoresis; outline: as §3
Sus scrofa [10] = organism: Sus scrofa; assay: Induction of porcine brain tubulin polymerization at 10 uM after 61 mins by spectroscopic analysis; outline: as §4

COc1ccc(-c2cc3ccccc3c(-c3cccc(OCCCN(C)C)c3)n2)cc1
IC50 (MCF-10A): 10200 nM
IC50 (T47D): 160 nM
IC50 (HCT-15): 1750 nM
Ratio [1]: 0.81
Ratio [2]: 0.38
Ratio [3]: 0.32
inhibition [4]: 47.9%
inhibition [5]: 12.1%
inhibition [6]: 20.2%

COc1ccc(-c2cc3ccccc3c(-c3cccc(OC)c3)n2)cc1
IC50 (MCF-10A): > 50000 nM
IC50 (T47D): 860 nM
IC50 (DU-145): > 50000 nM
IC50 (HCT-15): 1300 nM
Ratio [1]: 0.58
Ratio [2]: 0
Ratio [3]: 0
inhibition [4]: 43.2%
inhibition [5]: 0%
inhibition [6]: 0%

COc1cc(OC)cc(-c2cc3ccccc3c(-c3cccc(O)c3)n2)c1
IC50 (MCF-10A): 6770 nM
IC50 (T47D): 760 nM
IC50 (HCT-15): 840 nM
Ratio [1]: 0
Ratio [3]: 0.59
Ratio [7]: 0.9
inhibition (Sus scrofa [8]): inactive
inhibition [4]: 0%
inhibition [6]: 37.3%
inhibition [9]: 30.9%
Tubulin polymerization induction (Sus scrofa [10]): inactive

COc1ccc(-c2nc(-c3ccc(OC)c(OC)c3)cc3cc(C)ccc23)cc1
IC50 (MCF-10A): > 50000 nM
IC50 (T47D): 3340 nM
IC50 (DU-145): > 50000 nM
IC50 (HCT-15): 28700 nM
Ratio [1]: 0.04
Ratio [3]: 0
inhibition [4]: 2.3%
inhibition [6]: 0%

COc1ccc(-c2cc3cc(C)ccc3c(-c3ccc(O)cc3)n2)cc1OC
IC50 (MCF-10A): 18100 nM
IC50 (T47D): 4420 nM
IC50 (DU-145): 5980 nM
IC50 (HCT-15): 2520 nM
Ratio [1]: 0.005
Ratio [3]: 0.4
Ratio [7]: 0
inhibition [4]: 0.3%
inhibition [6]: 36.5%
inhibition [9]: 0%

COc1cccc(-c2nc(-c3ccc(OC)c(OC)c3)cc3cc(C)ccc23)c1
IC50 (MCF-10A): > 50000 nM
IC50 (T47D): 7860 nM
IC50 (DU-145): > 50000 nM
IC50 (HCT-15): 1840 nM
Ratio [1]: 0.05
Ratio [3]: 0
inhibition [4]: 2.9%
inhibition [6]: 0%

COc1ccc(-c2cc3cc(C)ccc3c(-c3cccc(OCCN(C)C)c3)n2)c(C)c1
IC50 (MCF-10A): 6350 nM
IC50 (T47D): 600 nM
IC50 (HCT-15): 2200 nM
Ratio [1]: 0.05
Ratio [3]: 0.81
Ratio [7]: 0.35
inhibition [4]: 3.7%
inhibition [6]: 49.6%
inhibition [9]: 13.2%

COc1ccc(-c2cc3ccccc3c(-c3ccc(OC)cc3)n2)cc1
IC50 (MCF-10A): > 50000 nM
IC50 (T47D): 850 nM
IC50 (HCT-15): 2790 nM
Ratio [1]: 0
Ratio [3]: 0.11
inhibition [4]: 0%
inhibition [6]: 7.4%

COc1ccc(-c2cc3cc(C)ccc3c(-c3cccc(O)c3)n2)cc1OC
IC50 (MCF-10A): 13500 nM
IC50 (T47D): 4340 nM
IC50 (DU-145): 6510 nM
IC50 (HCT-15): 370 nM
Ratio [1]: 0.03
Ratio [3]: 0.38
Ratio [7]: 0.01
inhibition [4]: 1.7%
inhibition [6]: 34.5%
inhibition [9]: 0.4%

COc1ccc(-c2cc3cc(C)ccc3c(-c3cccc(N)c3)n2)cc1OC
IC50 (MCF-10A): 5600 nM
IC50 (T47D): 450 nM
IC50 (HCT-15): 2700 nM
Ratio [1]: 0.11
Ratio [3]: 0.11
inhibition [4]: 7.2%
inhibition [6]: 6.9%

COc1ccc(-c2cc3ccccc3c(-c3cccc(O)c3)n2)cc1
IC50 (MCF-10A): 7830 nM
IC50 (T47D): 580 nM
IC50 (DU-145): 5360 nM
IC50 (HCT-15): 1200 nM
Ratio [1]: 0.12
Ratio [3]: 1.07
Ratio [7]: 0
inhibition [4]: 9.4%
inhibition [6]: 84.3%
inhibition [9]: 0%

COc1cc(OC)cc(-c2cc3ccccc3c(-c3ccc(O)cc3)n2)c1
IC50 (MCF-10A): 7280 nM
IC50 (T47D): 780 nM
IC50 (HCT-15): 2780 nM
Ratio [1]: 0
Ratio [3]: 0.82
Ratio [7]: 1.17
inhibition (Sus scrofa [8]): inactive
inhibition [4]: 0%
inhibition [6]: 51.2%
inhibition [9]: 40%
Tubulin polymerization induction (Sus scrofa [10]): inactive

COc1ccc(-c2cc3ccccc3c(-c3ccc(O)cc3)n2)cc1
IC50 (MCF-10A): > 50000 nM
IC50 (T47D): 1220 nM
IC50 (DU-145): > 50000 nM
IC50 (HCT-15): > 50000 nM
Ratio [1]: 0.09
Ratio [3]: 0
inhibition [4]: 6.7%
inhibition [6]: 0%

COc1cc(OC)cc(-c2cc3ccccc3c(-c3cccc(OC)c3)n2)c1
IC50 (MCF-10A): > 50000 nM
IC50 (T47D): 1120 nM
IC50 (HCT-15): 1170 nM
Ratio [1]: 0
Ratio [3]: 0.26
inhibition [4]: 0%
inhibition [6]: 16.7%

COc1ccc(-c2cc3cc(C)ccc3c(-c3ccc(OCCN(C)C)cc3)n2)cc1OC
IC50 (MCF-10A): 5310 nM
IC50 (T47D): 2330 nM
IC50 (HCT-15): 970 nM
Ratio [1]: 1.22
Ratio [2]: 0
Ratio [3]: 1.24
Ratio [7]: 0.41
inhibition [4]: 79.6%
inhibition [5]: 0%
inhibition [6]: 75.8%
inhibition [9]: 15.3%

COc1ccc(/C=C\c2cc(OC)c(OC)c(OC)c2)cc1O
inhibition (Sus scrofa [8]): 100%

COc1cc(OC)cc(-c2cc3ccccc3c(-c3cccc(N)c3)n2)c1
IC50 (MCF-10A): > 50000 nM
IC50 (T47D): 980 nM
IC50 (HCT-15): 4080 nM
Ratio [1]: 0
Ratio [3]: 0.37
inhibition [4]: 0%
inhibition [6]: 23.6%

CC(=O)O[C@H]1C(=O)[C@@]2(C)[C@H]([C@H](OC(=O)c3ccccc3)[C@]3(O)C[C@H](OC(=O)[C@H](O)[C@@H](NC(=O)c4ccccc4)c4ccccc4)C(C)=C1C3(C)C)[C@]1(OC(C)=O)CO[C@@H]1C[C@@H]2O
Activity (Sus scrofa [10]): Active

COc1cccc2c1C(=O)c1c(O)c3c(c(O)c1C2=O)C[C@@](O)(C(=O)CO)C[C@@H]3O[C@H]1C[C@H](N)[C@H](O)[C@H](C)O1 [DOXORUBICIN HYDROCHLORIDE]
IC50 (MCF-10A): 930 nM

COc1ccc(-c2cc3ccccc3c(-c3cccc(N)c3)n2)cc1
IC50 (MCF-10A): 18800 nM
IC50 (T47D): 950 nM
IC50 (HCT-15): 2350 nM
Ratio [1]: 0
Ratio [3]: 0.12
inhibition [4]: 0%
inhibition [6]: 7.7%

COc1ccc(-c2cc3cc(C)ccc3c(-c3cccc(O)c3)n2)c(C)c1
IC50 (MCF-10A): 5050 nM
IC50 (T47D): 560 nM
IC50 (HCT-15): 1750 nM
Ratio [1]: 1.13
Ratio [2]: 2.46
Ratio [3]: 0.2
inhibition (Sus scrofa [8]): Active
inhibition [4]: 73.4%
inhibition [5]: 70.4%
inhibition [6]: 12.3%
Tubulin polymerization induction (Sus scrofa [10]): inactive

COc1ccc(-c2cc3cc(C)ccc3c(-c3cccc(OCCCN(C)C)c3)n2)c(C)c1
IC50 (MCF-10A): 6070 nM
IC50 (T47D): 290 nM
IC50 (HCT-15): 870 nM
Ratio [1]: 0.6
Ratio [2]: 0
Ratio [3]: 0.67
Ratio [7]: 0.28
inhibition [4]: 39.3%
inhibition [5]: 0%
inhibition [6]: 40.9%
inhibition [9]: 10.5%

COc1cc(OC)cc(-c2cc3cc(OC)c(OC)cc3c(-c3cccc(O)c3)n2)c1
IC50 (MCF-10A): 5900 nM
IC50 (T47D): 3920 nM
IC50 (DU-145): 8120 nM
IC50 (HCT-15): 540 nM
Ratio [1]: 0.06
Ratio [3]: 0
inhibition [4]: 4.6%
inhibition [6]: 0%
